Results taken from ChEMBL document CHEMBL2069246, “Oxadiazoles in medicinal chemistry” (J Med Chem, 2012).
Converted amounts (≈) assume the structure as drawn.

How the values were obtained:
[1] = Lipophilicity, log D of the compound at pH 7.4; assay type: physicochemical; details: buffer
[2] = Aqueous solubility of the compound in HBSS buffer at pH 7.4; assay type: physicochemical
[3] = Dissociation constant, pKa of the compound; assay type: physicochemical
[4] = molecular target: Voltage-gated inwardly rectifying potassium channel KCNH2 (Homo sapiens, UniProt Q12809); assay: Inhibition of human ERG channel expressed in CHO cells by patch clamp assay
Cytochrome P450 1A2 [5] = molecular target: T1, Cytochrome P450 1A2 (Homo sapiens, UniProt P05177); assay: Inhibition of human recombinant CYP1A2 coexpressed in Escherichia coli using phenacetin as probe; assay type: ADME
T1 sequence (P05177 whole entry): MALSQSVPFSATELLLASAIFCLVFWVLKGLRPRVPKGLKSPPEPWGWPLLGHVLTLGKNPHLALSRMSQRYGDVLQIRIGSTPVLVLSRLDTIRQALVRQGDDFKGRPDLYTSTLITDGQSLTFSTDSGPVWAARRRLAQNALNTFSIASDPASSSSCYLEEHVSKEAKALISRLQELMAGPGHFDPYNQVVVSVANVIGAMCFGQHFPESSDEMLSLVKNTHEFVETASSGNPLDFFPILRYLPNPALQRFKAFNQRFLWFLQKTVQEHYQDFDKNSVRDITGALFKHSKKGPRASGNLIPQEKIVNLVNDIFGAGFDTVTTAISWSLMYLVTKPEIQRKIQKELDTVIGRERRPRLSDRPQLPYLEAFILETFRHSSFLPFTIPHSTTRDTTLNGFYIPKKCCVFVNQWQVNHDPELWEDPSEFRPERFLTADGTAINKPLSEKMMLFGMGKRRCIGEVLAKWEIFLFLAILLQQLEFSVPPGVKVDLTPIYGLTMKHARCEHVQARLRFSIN
How it was run: (§1)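 Human recombinant cytochrome P450s at 37 °C. Read-out is inhibition of metabolic degradation of each isoform's substrate. Percent inhibition is measured at five test concentrations and converted to IC50.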

Cytochrome P450 2C9 [6] = molecular target: T2, Cytochrome P450 2C9 (Homo sapiens, UniProt P11712); assay: Activity of human recombinant CYP2C9 assessed as enzyme contribution towards compound metabolism at 37 degC; assay type: ADME
How it was run: (§2)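 CYP reaction phenotyping with human recombinant P450 isoforms at 37 °C. Each isoform's share of compound metabolism is given as percent contribution relative to the other isoforms in the test.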

Cytochrome P450 3A4 [7] = molecular target: T3, Cytochrome P450 3A4 (Homo sapiens, UniProt P08684); assay: Activity of human recombinant CYP3A4 assessed as enzyme contribution towards compound metabolism at 37 degC; assay type: ADME; parameters: concentration or dose not given beside the values; how it was run: as §2
Cytochrome P450 2C19 [8] = molecular target: T4, Cytochrome P450 2C19 (Homo sapiens, UniProt P33261); assay: Inhibition of human recombinant CYP2C19 coexpressed in Escherichia coli; assay type: ADME; how it was run: as §1
Cytochrome P450 2C8 [9] = molecular target: T5, Cytochrome P450 2C8 (Homo sapiens, UniProt P10632); assay: Activity of human recombinant CYP2C8 assessed as enzyme contribution towards compound metabolism at 37 degC; assay type: ADME; how it was run: as §2
T5 sequence (P10632 whole entry): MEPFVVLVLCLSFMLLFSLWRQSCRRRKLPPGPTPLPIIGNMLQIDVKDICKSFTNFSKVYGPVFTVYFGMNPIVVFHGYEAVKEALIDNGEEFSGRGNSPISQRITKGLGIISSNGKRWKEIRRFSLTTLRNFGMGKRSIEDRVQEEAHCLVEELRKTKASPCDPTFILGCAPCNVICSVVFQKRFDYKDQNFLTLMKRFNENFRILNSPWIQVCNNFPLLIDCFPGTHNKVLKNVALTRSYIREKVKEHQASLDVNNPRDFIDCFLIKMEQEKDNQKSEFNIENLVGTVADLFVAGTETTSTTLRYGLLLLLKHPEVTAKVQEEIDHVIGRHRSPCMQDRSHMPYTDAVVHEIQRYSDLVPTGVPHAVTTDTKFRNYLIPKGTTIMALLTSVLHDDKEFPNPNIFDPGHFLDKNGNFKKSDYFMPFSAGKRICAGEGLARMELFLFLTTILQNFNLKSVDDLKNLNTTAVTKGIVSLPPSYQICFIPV

Cytochrome P450 2D6 [10] = molecular target: T6, Cytochrome P450 2D6 (Homo sapiens, UniProt P10635); assay: Activity of human recombinant CYP2D6 assessed as enzyme contribution towards compound metabolism at 37 degC; assay type: ADME; how it was run: as §2
Cytochrome P450 2D6 [11] = molecular target: T6, Cytochrome P450 2D6; assay: Inhibition of human recombinant CYP2D6 coexpressed in Escherichia coli; assay type: ADME; how it was run: as §1
Cytochrome P450 2C8 [12] = molecular target: T5, Cytochrome P450 2C8; assay: Inhibition of human recombinant CYP2C8 coexpressed in Escherichia coli; assay type: ADME; how it was run: as §1
Cytochrome P450 2C19 [13] = molecular target: T4, Cytochrome P450 2C19; assay: Activity of human recombinant CYP2C19 assessed as enzyme contribution towards compound metabolism at 37 degC; assay type: ADME; how it was run: as §2
[14] = Intrinsic clearance in human liver microsomes at 1 mg/ml; assay type: ADME, Microsome; details: read-out: CLH
How it was run: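 Compound incubated 45 min at 37 °C with human liver microsomes at 1 mg/mL. CLint is taken from the rate of parent disappearance.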

Cytochrome P450 3A4 [15] = molecular target: T3, Cytochrome P450 3A4; assay: Inhibition of human recombinant CYP3A4 coexpressed in Escherichia coli; assay type: ADME; how it was run: as §1
Cytochrome P450 1A2 [16] = molecular target: T1, Cytochrome P450 1A2; assay: Activity of human recombinant CYP1A2 assessed as enzyme contribution towards compound metabolism at 37 degC; assay type: ADME; how it was run: as §2
Cytochrome P450 2C9 [17] = molecular target: T2, Cytochrome P450 2C9; assay: Inhibition of human recombinant CYP2C9 coexpressed in Escherichia coli; assay type: ADME; how it was run: as §1

Sequence of Voltage-gated inwardly rectifying potassium channel KCNH2 (Q12809 whole entry): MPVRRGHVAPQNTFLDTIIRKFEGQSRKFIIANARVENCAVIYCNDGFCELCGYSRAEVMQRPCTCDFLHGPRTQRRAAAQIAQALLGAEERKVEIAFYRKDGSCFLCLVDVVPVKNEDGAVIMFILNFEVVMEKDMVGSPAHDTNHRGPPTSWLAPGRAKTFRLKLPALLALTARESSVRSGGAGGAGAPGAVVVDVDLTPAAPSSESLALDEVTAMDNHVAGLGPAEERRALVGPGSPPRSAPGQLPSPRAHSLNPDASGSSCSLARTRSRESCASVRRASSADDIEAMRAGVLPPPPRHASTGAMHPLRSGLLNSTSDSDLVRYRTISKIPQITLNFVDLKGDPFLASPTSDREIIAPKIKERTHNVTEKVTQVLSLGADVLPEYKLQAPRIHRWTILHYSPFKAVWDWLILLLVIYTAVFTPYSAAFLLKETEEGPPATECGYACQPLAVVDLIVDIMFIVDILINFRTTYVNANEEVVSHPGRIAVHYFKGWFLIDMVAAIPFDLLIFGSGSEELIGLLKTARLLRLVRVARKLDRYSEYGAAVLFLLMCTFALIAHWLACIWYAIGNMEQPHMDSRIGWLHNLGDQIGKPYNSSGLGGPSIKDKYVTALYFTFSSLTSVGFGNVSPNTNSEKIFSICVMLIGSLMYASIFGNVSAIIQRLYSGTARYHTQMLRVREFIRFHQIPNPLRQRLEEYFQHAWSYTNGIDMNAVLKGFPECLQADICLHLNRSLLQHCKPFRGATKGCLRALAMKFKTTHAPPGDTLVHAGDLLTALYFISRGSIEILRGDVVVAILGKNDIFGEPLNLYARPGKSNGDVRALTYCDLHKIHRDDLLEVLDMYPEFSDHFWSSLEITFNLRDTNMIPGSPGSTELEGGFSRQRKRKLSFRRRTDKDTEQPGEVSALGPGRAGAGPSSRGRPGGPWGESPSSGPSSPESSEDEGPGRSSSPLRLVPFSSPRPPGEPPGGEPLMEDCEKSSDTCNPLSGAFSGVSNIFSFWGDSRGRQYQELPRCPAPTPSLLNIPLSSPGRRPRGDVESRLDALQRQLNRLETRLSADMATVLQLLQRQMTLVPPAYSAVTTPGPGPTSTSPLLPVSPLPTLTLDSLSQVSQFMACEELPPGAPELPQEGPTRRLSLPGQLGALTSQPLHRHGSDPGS
T6 sequence (P10635 whole entry): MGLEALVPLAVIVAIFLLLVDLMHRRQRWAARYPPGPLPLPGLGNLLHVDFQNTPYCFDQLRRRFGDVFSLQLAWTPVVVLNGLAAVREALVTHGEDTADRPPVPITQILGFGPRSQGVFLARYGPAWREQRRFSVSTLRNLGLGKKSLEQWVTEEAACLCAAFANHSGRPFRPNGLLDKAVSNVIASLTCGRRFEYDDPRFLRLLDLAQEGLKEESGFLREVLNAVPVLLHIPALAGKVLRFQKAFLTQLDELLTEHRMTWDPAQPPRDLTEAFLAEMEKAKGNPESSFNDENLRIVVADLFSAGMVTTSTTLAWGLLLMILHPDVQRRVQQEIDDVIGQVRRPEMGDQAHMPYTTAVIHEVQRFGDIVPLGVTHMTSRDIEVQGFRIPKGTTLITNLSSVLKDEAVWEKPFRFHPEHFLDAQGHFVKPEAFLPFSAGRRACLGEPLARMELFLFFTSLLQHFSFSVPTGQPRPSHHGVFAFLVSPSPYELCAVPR
T3 sequence (P08684 whole entry): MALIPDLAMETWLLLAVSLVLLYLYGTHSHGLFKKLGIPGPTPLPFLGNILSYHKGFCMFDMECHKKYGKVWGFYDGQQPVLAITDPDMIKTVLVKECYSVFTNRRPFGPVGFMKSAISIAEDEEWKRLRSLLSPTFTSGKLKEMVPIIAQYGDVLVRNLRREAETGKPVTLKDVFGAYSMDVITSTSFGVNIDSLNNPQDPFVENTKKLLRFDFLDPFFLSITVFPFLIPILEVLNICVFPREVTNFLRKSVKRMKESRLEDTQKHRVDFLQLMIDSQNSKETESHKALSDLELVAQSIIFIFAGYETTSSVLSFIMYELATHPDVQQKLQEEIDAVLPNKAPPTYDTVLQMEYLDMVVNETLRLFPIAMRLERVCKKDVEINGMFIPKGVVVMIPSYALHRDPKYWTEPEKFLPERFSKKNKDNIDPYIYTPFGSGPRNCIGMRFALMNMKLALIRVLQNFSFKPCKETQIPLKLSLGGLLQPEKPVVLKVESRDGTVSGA
T2 sequence (P11712 whole entry, canonical isoform): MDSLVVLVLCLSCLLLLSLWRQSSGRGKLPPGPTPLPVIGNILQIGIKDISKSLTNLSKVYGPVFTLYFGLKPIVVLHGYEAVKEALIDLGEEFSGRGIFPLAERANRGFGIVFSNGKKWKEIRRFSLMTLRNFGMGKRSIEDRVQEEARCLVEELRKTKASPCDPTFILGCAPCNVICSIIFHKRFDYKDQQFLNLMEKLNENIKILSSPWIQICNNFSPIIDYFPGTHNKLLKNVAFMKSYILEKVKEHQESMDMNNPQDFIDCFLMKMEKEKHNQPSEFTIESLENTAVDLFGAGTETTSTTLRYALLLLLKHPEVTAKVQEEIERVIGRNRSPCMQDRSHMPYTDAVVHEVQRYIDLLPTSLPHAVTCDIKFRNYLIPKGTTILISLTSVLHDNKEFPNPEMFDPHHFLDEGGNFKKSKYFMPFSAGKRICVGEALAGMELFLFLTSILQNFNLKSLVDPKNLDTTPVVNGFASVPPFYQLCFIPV
T4 sequence (P33261 whole entry): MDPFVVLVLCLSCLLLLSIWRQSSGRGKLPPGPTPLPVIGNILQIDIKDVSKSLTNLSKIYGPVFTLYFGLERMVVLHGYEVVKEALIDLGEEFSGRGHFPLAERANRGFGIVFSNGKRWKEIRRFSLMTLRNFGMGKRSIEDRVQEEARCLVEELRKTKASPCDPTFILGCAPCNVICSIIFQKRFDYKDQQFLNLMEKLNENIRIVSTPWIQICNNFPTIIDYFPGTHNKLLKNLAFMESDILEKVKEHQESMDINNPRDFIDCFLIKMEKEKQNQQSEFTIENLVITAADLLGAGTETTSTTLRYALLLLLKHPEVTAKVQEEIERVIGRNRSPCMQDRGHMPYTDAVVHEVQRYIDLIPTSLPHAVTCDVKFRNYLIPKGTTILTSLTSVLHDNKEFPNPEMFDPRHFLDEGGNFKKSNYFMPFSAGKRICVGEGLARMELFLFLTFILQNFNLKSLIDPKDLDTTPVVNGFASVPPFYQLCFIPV

Structure (SMILES)	logD [1]	solubility [2] [µM]	pKa [3]	IC50 [4] [µM]	further results
c1ccc(-c2nnc(-c3ccccc3)o2)cc1	4	26 (≈ 5.78 µg/mL)			
C[C@@H](Oc1nnc(-c2ccncc2)n1C)c1nnc(-c2cccc(Cl)c2)o1	2.3		3.7	21.5	
c1ccc(-c2noc(-c3ccccc3)n2)cc1	5.9	7 (≈ 1.56 µg/mL)			
CCCc1cc(=O)[nH]c(SCc2nnc(-c3ccccc3)o2)n1	2.2	81 (≈ 26.6 µg/mL)			
c1ccc(CN2CCN(Cc3nnc(-c4ccccc4)o3)CC2)cc1	3.6		6.7	27.3	IC50 (Cytochrome P450 1A2 [5]): > 20 µM; CYP isoform contribution to compound metabolism (Cytochrome P450 2C9 [6]): 1.2%; Activity (Cytochrome P450 3A4 [7]): 92%; IC50 (Cytochrome P450 2C19 [8]): > 20 µM; Activity (Cytochrome P450 2C8 [9]): 1.5%; Activity (Cytochrome P450 2D6 [10]): 1.7%; IC50 (Cytochrome P450 2D6 [11]): > 20 µM; IC50 (Cytochrome P450 2C8 [12]): > 20 µM; Activity (Cytochrome P450 2C19 [13]): 3.2%; microsomal CLint [14]: 4 µL/min/mg; IC50 (Cytochrome P450 3A4 [15]): > 20 µM; Activity (Cytochrome P450 1A2 [16]): 0%; IC50 (Cytochrome P450 2C9 [17]): > 20 µM
c1ccc(-c2nnc(CN3CCN(Cc4nc5ccccc5s4)CC3)o2)cc1	3.9		4.4	30	
CCOC(=O)N1CCN(Cc2noc(-c3cc(Cl)ccc3F)n2)CC1	4.3		4	31	
CCCc1cc(O)nc(SCc2nc(-c3ccccc3)no2)n1	3.1	5 (≈ 1.64 µg/mL)			
C[C@@H](Oc1nnc(-c2ccncc2)n1C)c1noc(-c2cccc(Cl)c2)n1	3		3.4	11.6	
